For test [1], the target named is T1, TGF-beta receptor type-1 (Homo sapiens) (UniProt P36897).
T1 sequence (whole entry): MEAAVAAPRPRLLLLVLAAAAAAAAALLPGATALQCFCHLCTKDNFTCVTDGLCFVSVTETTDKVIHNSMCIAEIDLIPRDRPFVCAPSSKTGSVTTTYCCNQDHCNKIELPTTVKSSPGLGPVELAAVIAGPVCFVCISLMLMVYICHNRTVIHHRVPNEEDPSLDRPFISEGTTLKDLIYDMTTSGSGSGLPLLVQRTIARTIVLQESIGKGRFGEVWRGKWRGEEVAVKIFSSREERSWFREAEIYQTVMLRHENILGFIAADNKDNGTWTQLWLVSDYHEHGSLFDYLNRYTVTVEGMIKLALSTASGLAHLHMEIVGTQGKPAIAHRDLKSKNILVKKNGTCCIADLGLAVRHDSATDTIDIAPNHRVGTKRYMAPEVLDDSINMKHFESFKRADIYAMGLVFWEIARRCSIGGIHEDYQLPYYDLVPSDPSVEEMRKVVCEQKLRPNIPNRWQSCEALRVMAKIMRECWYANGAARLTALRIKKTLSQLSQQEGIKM
The test is described as follows: Inhibition of human ALK5 activity in human HaCaT cells assessed as ARE-luciferase reporter activity. In kind it is cell-based. The settings on record: in the assay text read “p3TP-luciferase” for “ARE-luciferase”. The method in brief:
(§1)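 HaCaT cells seeded at 5 × 10⁴ per well; next day (about 90% confluent) transiently co-transfected with p3TP-Luc or ARE-Luc reporter plus β-galactosidase by lipofection. Inhibitors added 24 h post-transfection, 2 h before stimulation with 5 ng/mL TGF-β for 18–24 h. Luminescence of lysates read. Mean ± SD of three independent experiments run in triplicate, relative to DMSO vehicle control.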
On the technique in general: In a reporter assay the amount or activity of a reporter protein is the signal.

The target in test [2] is Mitogen-activated protein kinase 14 (Homo sapiens) (UniProt Q16539). The test is described as follows: Inhibition of p38alpha MAP kinase at 10 uM. Set-up: scale not given: the % may be the effect or the level left. The method in brief: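 Radiometric coupled assay. [γ-³²P]ATP and MAPKAP kinase-2 substrate then added, 10 min at 30 °C. Mixture spotted onto P81 phosphocellulose paper, washed with 0.75% phosphoric acid, bound radioactivity counted by liquid scintillation.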

Test [3] deals with T1, TGF-beta receptor type-1 (Homo sapiens). Nature of the test: Inhibition of human ALK5 activity in human HaCaT cells assessed as p3TP-luciferase reporter activity. The format is cell-based. The method in brief: as §1

Sequence of Mitogen-activated protein kinase 14 (Homo sapiens) (Q16539 whole entry): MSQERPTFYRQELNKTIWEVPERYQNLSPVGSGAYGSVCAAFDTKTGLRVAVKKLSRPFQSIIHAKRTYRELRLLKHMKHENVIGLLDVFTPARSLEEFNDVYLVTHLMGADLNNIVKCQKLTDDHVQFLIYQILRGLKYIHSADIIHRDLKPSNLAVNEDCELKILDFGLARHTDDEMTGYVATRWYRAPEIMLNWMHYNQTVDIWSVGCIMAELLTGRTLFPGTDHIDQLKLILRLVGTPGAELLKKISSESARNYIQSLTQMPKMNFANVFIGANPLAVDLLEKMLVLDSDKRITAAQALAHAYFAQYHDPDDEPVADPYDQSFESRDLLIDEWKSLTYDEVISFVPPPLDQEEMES

Take `Cc1cccc(-c2[nH]c(Cc3ccc(S(N)(=O)=O)cc3)nc2-c2ccc3nccnc3c2)n1`: the results for the Activity result in test [1], in test [2] and in test [3] were “Dose-dependent effect”, 89% and “Dose-dependent effect”, respectively.
`NS(=O)(=O)c1ccc(CCc2nc(-c3ccc4nccnc4c3)c(-c3ccccn3)[nH]2)cc1` returned an Activity in test [2] of 97%.
As for `CCc1cccc(-c2[nH]c(Cc3ccc(S(N)(=O)=O)cc3)nc2-c2ccc3nccnc3c2)n1`, the Activity result was “Dose-dependent effect” in test [1], 92% in test [2] and “Dose-dependent effect” in test [3].
`CCCCc1cccc(-c2[nH]c(Cc3ccc(S(N)(=O)=O)cc3)nc2-c2ccc3nccnc3c2)n1` came in with an Activity in test [2] of 104%.
`CCCc1cccc(-c2[nH]c(Cc3ccc(S(N)(=O)=O)cc3)nc2-c2ccc3nccnc3c2)n1` gave an Activity in test [2] of 105%.
Same read-out and setting: the value for `CC(C)c1cccc(-c2[nH]c(Cc3ccc(S(N)(=O)=O)cc3)nc2-c2ccc3nccnc3c2)n1` was 98%; that for `CCc1cccc(-c2[nH]c(CCc3ccc(S(N)(=O)=O)cc3)nc2-c2ccc3nccnc3c2)n1` was 96%.
In turn, `CC(C)c1cccc(-c2[nH]c(CCc3ccc(S(N)(=O)=O)cc3)nc2-c2ccc3nccnc3c2)n1` yielded an Activity in test [2] of 105%.
In test [2], `CCCCc1cccc(-c2[nH]c(CCc3ccc(S(N)(=O)=O)cc3)nc2-c2ccc3nccnc3c2)n1` displayed an Activity of 97%.
In the case of `NS(=O)(=O)c1ccc(Cc2nc(-c3ccc4nccnc4c3)c(-c3ccccn3)[nH]2)cc1`, the Activity in test [2] came to 95%.
For `NC(=O)c1ccc(-c2nc(-c3ccccn3)c(-c3ccc4c(c3)OCO4)[nH]2)cc1`, the Activity in test [2] was found to be 49%.
On to `Cc1cccc(-c2[nH]c(CCc3ccc(S(N)(=O)=O)cc3)nc2-c2ccc3nccnc3c2)n1`, for which the Activity in test [2] came out at 91%.
In turn, `CCCc1cccc(-c2[nH]c(CCc3ccc(S(N)(=O)=O)cc3)nc2-c2ccc3nccnc3c2)n1` gave an Activity in test [2] of 103%.
